The source of these data is PubChem BioAssay AID488843 (Broad Institute, 2010).

For test [1], the system named is U2OS VEGF mRNA induction, RT-PCR. The test is described as follows: VEGF mRNA induction via HIF pathway, dose response, cell-based, U2OS, RT-PCR, dry powder (AID 488843). The gist of the method:
(§1)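 Assay system: U2OS osteosarcoma cells, VEGF-A transcript | Buffer or medium: DMEM without phenol red plus 10% FBS | Dosing: Pinned compound dose series | Timing: 24 h pre-dosing growth, then 24 h exposure at 37 °C | Measured by: Multiplex TaqMan RT-qPCR, VEGF-A FAM, beta-actin VIC | Controls: DMSO wells as negative reference | Repeats: Duplicate wells per dose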

Assay in test [2]: as above
The following applies: U2OS VEGF mRNA induction, RT-PCR; at 38 µM (top of the series). In a few lines:
as §1

The term AC50 denotes the midpoint of the concentration-response curve, whichever way the signal moves.

The source made the active and inactive calls.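 Rule for the calls: active = compound whose fitted half-maximal VEGF mRNA rise lies within ten times its top tested dose; inconclusive = flat response of 30 to 70% or a poor curve fit; inactive = the rest, including reverse-direction effects.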

Consider `C=CCNc1nc(-c2ccccn2)nnc1-c1ccccc1`, for which the half-maximal activity concentration (AC50) in test [1] is 7 µM. As for `O=C(c1cc(-c2ccccc2)on1)N1CCN(c2ccncc2)CC1`, the activation (VEGF mRNA increase) in test [2] is 34.7% (inactive).

In the case of `c1ccc(-c2csc(Nc3nc(-c4ccccn4)nnc3-c3ccccc3)n2)cc1`, the AC50 in test [1] was 2.69 µM. Same read-out and setting: under `Cc1cccc(Nc2nc(-c3ccccn3)nnc2-c2ccccc2)n1` stands 12.9 µM. `Cc1ccccc1CNc1nc(-c2ccccn2)nnc1-c1ccccc1`: in test [1], the AC50 is 5.64 µM. In the case of `O=C(NC1Cc2ccccc2C1)c1cc(-c2ccccc2)on1`, in test [2], the activation (VEGF mRNA increase) was -0.187% (inactive).

As for `O=C(NCCCN1CCOCC1)c1cc(-c2ccccc2)on1`, in test [1], the AC50 is 30.7 µM. As to `O=C(Nc1nc2ccccc2s1)c1cc(-c2ccccc2)on1`, the activation (VEGF mRNA increase) in test [2] was 4.08% (inactive). As to `CN1CCN(C(=O)c2cc(-c3ccccc3)on2)CC1`, the activation (VEGF mRNA increase) in test [2] is -1.09% (inactive). Still for that read-out and setting: under `Cn1c(NC(=O)c2cc(-c3ccccc3)on2)nc2ccccc21` stands 2.87% (inactive). For the molecule `Cc1cccc(CNc2nc(-c3ccccn3)nnc2-c2ccccc2)c1`, the concentration at half-maximal activity (AC50) in test [1] was 3.83 µM.

As for `Cc1ccccc1CNC(=O)c1cc(-c2ccccc2)on1`, the activation (VEGF mRNA increase) in test [2] was 22.6% (inactive). Take `CC(C)(C)CCNc1nc(-c2ccccn2)nnc1-c1ccccc1`: the half-maximal activity concentration (AC50) in test [1] was 3.58 µM. With `Cc1ccc(CNc2nc(-c3ccccn3)nnc2-c2ccccc2)cc1`, in test [1], the AC50 was 3.46 µM. On to `O=C(c1cc(-c2ccccc2)on1)N1CCc2cccnc21`, for which the activation (VEGF mRNA increase) in test [2] is 5.19% (inactive). As for `Cc1ccc(Nc2nc(-c3ccccn3)nnc2-c2ccccc2)cn1`, the half-maximal activity concentration (AC50) in test [1] is 8.83 µM.

Turning to `CCCCNC(=O)c1cc(-c2ccccc2)on1`, in test [1], the AC50 is 12.4 µM. With `O=C(NCC1CCCCC1)c1cc(-c2ccccc2)on1`, the activation (VEGF mRNA increase) in test [2] was -2.06% (inactive).

Take `CN(C)CCNC(=O)c1cc(-c2ccccc2)on1`: the activation (VEGF mRNA increase) in test [2] is 4% (inactive). As for `c1ccc(CNc2nc(-c3ccccn3)nnc2-c2ccccc2)cc1`, in test [1], the AC50 was 7.55 µM. Turning to `O=C(NCCCO)c1cc(-c2ccccc2)on1`, the AC50 in test [1] is 22.3 µM. Still for that read-out and setting: under `CN(C)c1nc(-c2ccccn2)nnc1-c1ccccc1` stands 6.38 µM.

For the molecule `Cc1cccc(NC(=O)c2cc(-c3ccccc3)on2)n1`, in test [2], the activation (VEGF mRNA increase) is -4.09% (inactive). On to `O=C(NCCN1CCOCC1)c1cc(-c2ccccc2)on1`, for which the concentration at half-maximal activity (AC50) in test [1] is 19.6 µM.

In the case of `O=C(c1cc(-c2ccccc2)on1)N1CCC(N2CCCC2)CC1`, in test [2], the activation (VEGF mRNA increase) is 9.95% (inactive).

Turning to `c1ccc(-c2nnc(-c3ccccn3)nc2N2CCC(N3CCOCC3)CC2)cc1`, in test [1], the AC50 is 8.46 µM. Regarding `c1ccc(-c2nnc(-c3ccccn3)nc2NCCCN2CCOCC2)cc1`, in test [1], the half-maximal activity concentration (AC50) is 9.7 µM. Still for that read-out and setting: the value for `O=C(Nc1ccc2ccccc2n1)c1cc(-c2ccccc2)on1` was 7.99 µM. Regarding `O=C(Nc1cnc2ccccc2c1)c1cc(-c2ccccc2)on1`, in test [2], the activation (VEGF mRNA increase) was 3.98% (inactive). As to `c1ccc(-c2nnc(Nc3nc(-c4ccccn4)nnc3-c3ccccc3)s2)cc1`, in test [1], the AC50 is 2.81 µM.

With `c1ccc(-c2cnc(Nc3nc(-c4ccccn4)nnc3-c3ccccc3)s2)cc1`, the AC50 in test [1] is 4.96 µM. On to `c1ccc(-c2nnc(-c3ccccn3)nc2Nc2cnc3ccccc3n2)cc1`, for which, in test [1], the concentration at half-maximal activity (AC50) was 4.81 µM.

`O=C(Nc1nc(-c2ccccc2)cs1)c1cc(-c2ccccc2)on1`: the activation (VEGF mRNA increase) in test [2] was 3.91% (inactive). `Cn1c(-c2ccccc2)cnc1Nc1nc(-c2ccccn2)nnc1-c1ccccc1`: the concentration at half-maximal activity (AC50) in test [1] is 5.34 µM.

Turning to `O=C(NC1CCc2ccccc2C1)c1cc(-c2ccccc2)on1` (centres undefined), the activation (VEGF mRNA increase) in test [2] was 14.2% (inactive). Regarding `c1ccc(-c2nnc(-c3ccccn3)nc2NCCN2CCOCC2)cc1`, the AC50 in test [1] was 8.52 µM. Consider `O=C(NCc1ccccc1)c1cc(-c2ccccc2)on1`, for which the activation (VEGF mRNA increase) in test [2] was 12.2% (inactive). The same measure, in the same setting: under `O=C(Nc1ncc(-c2ccccc2)o1)c1cc(-c2ccccc2)on1` stands 1.3% (inactive); under `O=C(Nc1ncc2ccccc2n1)c1cc(-c2ccccc2)on1`, 17.1% (inactive); under `O=C(Nc1cn2ccccc2n1)c1cc(-c2ccccc2)on1`, 20.3% (inactive). As to `O=C(NCCCCO)c1cc(-c2ccccc2)on1`, the concentration at half-maximal activity (AC50) in test [1] was 8.59 µM. Still for that read-out and setting: under `O=C(NCC1CC1)c1cc(-c2ccccc2)on1` stands 14.4 µM; under `c1ccc(-c2nnc(-c3ccccn3)nc2NCC2CCCCC2)cc1`, 3.04 µM; under `c1ccc(-c2nnc(-c3ccccn3)nc2Nc2nc3ccccc3s2)cc1`, 1.71 µM. In the case of `Cc1ccc(CNC(=O)c2cc(-c3ccccc3)on2)cc1`, the activation (VEGF mRNA increase) in test [2] is -3.43% (inactive). Same read-out and setting: under `Cc1cccc(CNC(=O)c2cc(-c3ccccc3)on2)c1` stands 11.8% (inactive); under `O=C(Nc1nnc(-c2ccccc2)s1)c1cc(-c2ccccc2)on1`, 3.52% (inactive). On to `c1ccc(-c2nnc(-c3ccccn3)nc2N2CCN(c3ccncc3)CC2)cc1`, for which the AC50 in test [1] is 7.31 µM. On to `Cc1ccc(NC(=O)c2cc(-c3ccccc3)on2)cn1`, for which the concentration at half-maximal activity (AC50) in test [1] was 38 µM.

As to `O=C(NCCN1CCCCC1)c1cc(-c2ccccc2)on1`, the activation (VEGF mRNA increase) in test [2] is 14.3% (inactive). On the same count and under the same terms, under `O=C(c1cc(-c2ccccc2)on1)N1CCC(N2CCOCC2)CC1` stands 13% (inactive). For `OCC1CCN(c2nc(-c3ccccn3)nnc2-c2ccccc2)CC1`, the AC50 in test [1] was 11.1 µM.

For `O=C(c1cc(-c2ccccc2)on1)N1CCC(CO)CC1`, the activation (VEGF mRNA increase) in test [2] was 14.4% (inactive). `OCCCNc1nc(-c2ccccn2)nnc1-c1ccccc1`: the AC50 in test [1] is 10.7 µM. On the same count and under the same terms, under `c1ccc(-c2nnc(-c3ccccn3)nc2NCC2CC2)cc1` stands 8.4 µM. Turning to `CC(C)(C)CCNC(=O)c1cc(-c2ccccc2)on1`, the activation (VEGF mRNA increase) in test [2] was 13.5% (inactive).

As to `Cn1c(-c2ccccc2)cnc1NC(=O)c1cc(-c2ccccc2)on1`, the activation (VEGF mRNA increase) in test [2] is -1.36% (inactive). Take `CN1CCN(c2nc(-c3ccccn3)nnc2-c2ccccc2)CC1`: in test [1], the AC50 was 8.76 µM. The same measure, in the same setting: under `O=C(NCCCn1ccnc1)c1cc(-c2ccccc2)on1` stands 16 µM.
